Experimental findings from paper PMC7058367 (Biochemical pharmacology, 2018) are described below.

Read-outs that look alike come from different tables or passages of the source.

For one assay, the target named is GluN1/GluN2A receptors (Rattus norvegicus, UniProt P35439+Q00959). Type of assay: cell-based. The method in brief:
(§1)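 Xenopus laevis oocytes were injected with GluN1a:GluN2 RNA at a 1:3 molar ratio (15-30 ng total; 10-20-fold more for CTD-deleted subunits) and kept in ND-96 at 17 °C for 1-5 days. TEVC was run at -60 mV in 116 mM NaCl, 2 mM KCl, 0.3 mM BaCl2, 5 mM HEPES, pH 7.4. […] Full-length controls came from the same batch and day; mean ± s.e.m.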

Assay [1] concerns the target GluN1/GluN2A^ΔCTD receptors (Rattus norvegicus, UniProt P35439+Q00959). Format: cell-based. Put shortly: as §1
The target in a further assay is GluN1/GluN2C receptors (Rattus norvegicus, UniProt P35439+Q00961). Format: cell-based. Put shortly:
(§2)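 Oocytes expressed wild-type GluN1a/GluN2 receptors from 15-30 ng RNA (1:3 molar) and were held in ND-96 at 17 °C for 1-5 days. For Ca2+ chelation, 5 mM EGTA (50 nL) was injected 1-2 h before recording, with uninjected and water-injected oocytes as controls. TEVC was run at -60 mV in 116 mM NaCl, 2 mM KCl, 0.3 mM BaCl2, 5 mM HEPES (pH 7.4). […] Values are mean ± s.e.m.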

For a further assay, the target named is GluN1/GluN2D receptors (Rattus norvegicus, UniProt P35439+Q62645). Type of assay: cell-based. Put shortly: as §2
Assay [2] addresses GluN1/GluN2C^ΔCTD receptors (Rattus norvegicus, UniProt P35439+Q00961). The assay can be described thus: Two-electrode voltage clamp of GluN2C CTD-deleted receptors. Format: cell-based. The method in brief:
(§3)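 Xenopus laevis oocytes were injected with GluN1a and GluN2 RNA at a 1:3 molar ratio. The CTD was removed by a stop codon at GluN1 838K or GluN2C 855K, and 10-20-fold more RNA than wild type was injected. Oocytes were kept in ND-96 at 17 °C for 1-5 days. TEVC was run at -60 mV in Ba2+ buffer (pH 7.4). […] Full-length receptors were run alternately on the same day and oocyte batch. Values are mean ± s.e.m.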
On the technique in general: Two-electrode voltage clamp holds a large cell at a set potential and records current.

The target of assay [3] is GluN1/GluN2D^ΔCTD receptors (Rattus norvegicus, UniProt P35439+Q62645). Format: cell-based.
The target in assay [4] is GluN1^ΔCTD/GluN2D receptors (Rattus norvegicus, UniProt P35439+Q62645). Format: cell-based. The method in brief: as §3
Assay [5] concerns the target GluN1^ΔCTD/GluN2A receptors (Rattus norvegicus, UniProt P35439+Q00959). Format: cell-based. Particulars: for effect of GluN1 CTD-deletion on modulator activity at GluN2A receptors: vs GluN1^WT/GluN2A, GNE-8324 30 µM, PAS 100 µM, DQP-1105 50 µM, TCN-201 10 µM (Fig. 4E, 5G-I). The method in brief:
as §1

Assay [6] deals with GluN1/GluN2B^ΔCTD receptors (Rattus norvegicus, UniProt P35439+Q00960). Type of assay: cell-based. The settings on record: for % potentiation of agonist-evoked current: 10 µM L-glutamate/10 µM glycine (Fig. 2B, 4B).
The next assay has as its target GluN1/GluN2B receptors (Rattus norvegicus, UniProt P35439+Q00960). Type of assay: cell-based.
Assay [7] addresses GluN1^ΔCTD/GluN2B receptors (Rattus norvegicus, UniProt P35439+Q00960). Type of assay: cell-based. The settings on record: 100 µM compound; 10 µM L-glutamate/10 µM glycine (Fig. 2C). The method in brief:
as §1

The target of assay [8] is GluN1^ΔCTD/GluN2C receptors (Rattus norvegicus, UniProt P35439+Q00961). Type of assay: cell-based. Particulars: 100 µM compound; 10 µM L-glutamate/10 µM glycine (Fig. 2C). Put shortly: as §1
The test system of assay [9] is GluN1 CTD in neurons expressing GluN1-GFP, GluN2A and GluN1-mCherry. The experiment in a line: CTD-FRET. Type of assay: cell-based, rat. The settings on record: 75 µM compound, absence of agonists, imaged 10 min after application (Fig. 8). The method in brief: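 Rat primary hippocampal neurons were transfected at DIV 7-10 with ~2 µg total DNA (GluN1-GFP, GluN2A, GluN1-mCherry) by lipofection and imaged at 16-18 DIV in 0.87x HBSS, 5 mM HEPES, 1 mM glucose, 2.5 mM MgCl2, 0.5 mM CaCl2. Baseline and 10 min post-compound two-photon FLIM images were taken, each neuron imaged twice, compounds interleaved. Lifetimes were fit single-exponential and analysed blind; two preparations pooled.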

[10] abbreviates: 10 µM compound, 10 µM L-glutamate/10 µM glycine, GluN2A^WT (Fig. 5D-F).
The mark [11] stands for this setting: 10 µM compound, 10 µM L-glutamate/10 µM glycine (Fig. 5D-F).
Setting [12] is: 10 µM compound, 10 µM L-glutamate/10 µM glycine (Fig. 4D).
The mark [13] stands for this setting: 10 µM compound, 10 µM L-glutamate/10 µM glycine (Fig. 5C).
[14] abbreviates: 30 µM compound, 10 µM L-glutamate/10 µM glycine (Fig. 4A, 5B).
[15] abbreviates: 30 µM compound, vs WT (Fig. 5B).
[16] abbreviates: 100 µM compound, 10 µM L-glutamate/10 µM glycine (Fig. 2B, 5A).
Setting [17] is: 10 µM FSK and 1 mM IBMX for 10 minutes, 50 µM UBP684, 100 µM PS (Fig. 7B, C).
Where [18] appears, read: 100 µM compound, control cells for U73122 experiment (Fig. 6J).
Where [19] appears, read: 100 µM compound, 10 µM L-glutamate/10 µM glycine (Fig. 2C).

Chain of GluN1/GluN2C receptors (Q00961 20-1237, other chains not shown): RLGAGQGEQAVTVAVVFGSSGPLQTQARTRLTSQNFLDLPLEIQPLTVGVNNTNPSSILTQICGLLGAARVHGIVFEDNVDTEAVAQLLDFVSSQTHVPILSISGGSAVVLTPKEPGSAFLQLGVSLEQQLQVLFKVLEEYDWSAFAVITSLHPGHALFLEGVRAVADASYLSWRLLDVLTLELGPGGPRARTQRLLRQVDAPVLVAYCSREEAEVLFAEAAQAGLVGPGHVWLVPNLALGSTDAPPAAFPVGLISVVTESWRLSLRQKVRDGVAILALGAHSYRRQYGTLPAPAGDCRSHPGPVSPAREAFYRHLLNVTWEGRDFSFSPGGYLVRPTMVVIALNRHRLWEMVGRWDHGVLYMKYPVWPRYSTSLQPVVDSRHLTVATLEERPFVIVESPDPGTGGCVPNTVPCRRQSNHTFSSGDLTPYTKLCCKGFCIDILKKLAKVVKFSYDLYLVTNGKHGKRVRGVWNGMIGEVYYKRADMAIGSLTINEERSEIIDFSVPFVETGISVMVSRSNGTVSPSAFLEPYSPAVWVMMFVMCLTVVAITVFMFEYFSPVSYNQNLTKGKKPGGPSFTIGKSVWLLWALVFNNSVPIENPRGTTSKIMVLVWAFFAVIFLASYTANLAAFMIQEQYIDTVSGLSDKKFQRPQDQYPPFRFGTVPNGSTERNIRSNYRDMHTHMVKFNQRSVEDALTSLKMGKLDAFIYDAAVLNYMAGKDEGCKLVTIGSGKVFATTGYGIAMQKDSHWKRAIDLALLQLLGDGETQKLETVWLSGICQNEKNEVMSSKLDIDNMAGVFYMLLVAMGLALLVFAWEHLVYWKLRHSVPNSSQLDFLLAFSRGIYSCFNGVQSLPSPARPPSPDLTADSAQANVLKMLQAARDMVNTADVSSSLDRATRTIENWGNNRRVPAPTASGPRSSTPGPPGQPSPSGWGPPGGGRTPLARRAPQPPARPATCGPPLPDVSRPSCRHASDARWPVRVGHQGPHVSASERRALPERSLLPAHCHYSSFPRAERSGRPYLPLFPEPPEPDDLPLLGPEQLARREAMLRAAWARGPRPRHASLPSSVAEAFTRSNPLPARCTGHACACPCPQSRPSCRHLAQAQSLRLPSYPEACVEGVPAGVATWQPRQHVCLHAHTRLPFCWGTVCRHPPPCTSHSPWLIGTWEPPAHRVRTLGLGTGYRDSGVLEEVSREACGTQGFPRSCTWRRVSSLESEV
Chain of GluN1/GluN2D^ΔCTD receptors (Q62645 28-869 limits assumed, stated change not applied, other chains not shown): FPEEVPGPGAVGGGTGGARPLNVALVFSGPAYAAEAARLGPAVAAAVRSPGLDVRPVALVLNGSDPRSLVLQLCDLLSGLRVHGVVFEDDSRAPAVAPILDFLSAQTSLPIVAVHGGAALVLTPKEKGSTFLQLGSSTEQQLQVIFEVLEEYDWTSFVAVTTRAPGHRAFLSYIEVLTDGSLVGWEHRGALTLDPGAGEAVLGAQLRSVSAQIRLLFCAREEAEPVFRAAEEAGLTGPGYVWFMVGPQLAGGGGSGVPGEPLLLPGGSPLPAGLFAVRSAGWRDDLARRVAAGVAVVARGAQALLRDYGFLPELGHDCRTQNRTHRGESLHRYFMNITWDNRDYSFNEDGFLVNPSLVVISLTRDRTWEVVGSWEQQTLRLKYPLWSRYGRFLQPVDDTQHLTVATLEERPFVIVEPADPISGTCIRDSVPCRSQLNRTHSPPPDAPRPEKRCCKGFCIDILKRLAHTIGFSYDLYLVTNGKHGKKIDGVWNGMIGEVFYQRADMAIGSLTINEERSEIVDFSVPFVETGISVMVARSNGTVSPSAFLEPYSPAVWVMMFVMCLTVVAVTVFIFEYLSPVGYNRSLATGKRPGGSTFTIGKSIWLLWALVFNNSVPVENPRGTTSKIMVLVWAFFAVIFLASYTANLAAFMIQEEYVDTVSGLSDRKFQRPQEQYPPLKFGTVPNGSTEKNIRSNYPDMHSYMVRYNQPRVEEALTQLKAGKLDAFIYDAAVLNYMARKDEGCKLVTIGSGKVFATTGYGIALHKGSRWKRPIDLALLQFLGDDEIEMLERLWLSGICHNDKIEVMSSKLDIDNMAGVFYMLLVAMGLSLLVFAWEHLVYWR
Chain of GluN1/GluN2D receptors (Q62645 28-1323, other chains not shown): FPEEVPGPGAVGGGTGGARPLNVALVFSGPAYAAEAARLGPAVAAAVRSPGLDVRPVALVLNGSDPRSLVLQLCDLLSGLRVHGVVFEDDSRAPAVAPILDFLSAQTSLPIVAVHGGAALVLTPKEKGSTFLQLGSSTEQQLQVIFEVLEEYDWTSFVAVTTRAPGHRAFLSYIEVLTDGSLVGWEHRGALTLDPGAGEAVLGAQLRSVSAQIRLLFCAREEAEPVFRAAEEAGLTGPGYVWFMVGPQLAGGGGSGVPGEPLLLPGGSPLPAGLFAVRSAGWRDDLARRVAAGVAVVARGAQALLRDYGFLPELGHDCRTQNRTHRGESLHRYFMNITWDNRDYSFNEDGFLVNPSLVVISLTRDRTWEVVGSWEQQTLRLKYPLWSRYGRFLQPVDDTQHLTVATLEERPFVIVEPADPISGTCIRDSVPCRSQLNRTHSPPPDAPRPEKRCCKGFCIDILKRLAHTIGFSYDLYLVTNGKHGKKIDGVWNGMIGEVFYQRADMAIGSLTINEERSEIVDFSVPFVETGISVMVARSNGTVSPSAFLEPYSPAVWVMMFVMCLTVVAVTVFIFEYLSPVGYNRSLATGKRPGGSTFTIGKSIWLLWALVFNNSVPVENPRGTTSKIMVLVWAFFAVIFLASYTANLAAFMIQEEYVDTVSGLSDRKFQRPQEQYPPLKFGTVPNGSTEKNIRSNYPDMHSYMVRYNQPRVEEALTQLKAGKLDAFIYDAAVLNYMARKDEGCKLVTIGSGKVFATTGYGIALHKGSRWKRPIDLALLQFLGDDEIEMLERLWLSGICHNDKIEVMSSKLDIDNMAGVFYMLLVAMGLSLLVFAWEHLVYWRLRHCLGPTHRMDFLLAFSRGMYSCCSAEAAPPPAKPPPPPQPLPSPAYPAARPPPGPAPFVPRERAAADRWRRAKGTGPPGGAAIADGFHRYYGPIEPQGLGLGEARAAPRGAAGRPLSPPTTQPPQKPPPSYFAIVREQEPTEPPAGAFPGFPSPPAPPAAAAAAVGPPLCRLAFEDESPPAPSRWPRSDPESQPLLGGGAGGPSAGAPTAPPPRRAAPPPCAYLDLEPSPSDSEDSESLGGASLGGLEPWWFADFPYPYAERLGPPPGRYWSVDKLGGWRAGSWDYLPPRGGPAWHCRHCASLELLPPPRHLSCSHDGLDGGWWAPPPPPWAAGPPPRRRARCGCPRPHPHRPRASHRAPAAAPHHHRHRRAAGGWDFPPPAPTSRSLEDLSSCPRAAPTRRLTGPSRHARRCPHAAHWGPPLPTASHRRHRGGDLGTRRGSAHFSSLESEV
Chain of GluN1/GluN2C^ΔCTD receptors (Q00961 20-842, stated change not applied, other chains not shown): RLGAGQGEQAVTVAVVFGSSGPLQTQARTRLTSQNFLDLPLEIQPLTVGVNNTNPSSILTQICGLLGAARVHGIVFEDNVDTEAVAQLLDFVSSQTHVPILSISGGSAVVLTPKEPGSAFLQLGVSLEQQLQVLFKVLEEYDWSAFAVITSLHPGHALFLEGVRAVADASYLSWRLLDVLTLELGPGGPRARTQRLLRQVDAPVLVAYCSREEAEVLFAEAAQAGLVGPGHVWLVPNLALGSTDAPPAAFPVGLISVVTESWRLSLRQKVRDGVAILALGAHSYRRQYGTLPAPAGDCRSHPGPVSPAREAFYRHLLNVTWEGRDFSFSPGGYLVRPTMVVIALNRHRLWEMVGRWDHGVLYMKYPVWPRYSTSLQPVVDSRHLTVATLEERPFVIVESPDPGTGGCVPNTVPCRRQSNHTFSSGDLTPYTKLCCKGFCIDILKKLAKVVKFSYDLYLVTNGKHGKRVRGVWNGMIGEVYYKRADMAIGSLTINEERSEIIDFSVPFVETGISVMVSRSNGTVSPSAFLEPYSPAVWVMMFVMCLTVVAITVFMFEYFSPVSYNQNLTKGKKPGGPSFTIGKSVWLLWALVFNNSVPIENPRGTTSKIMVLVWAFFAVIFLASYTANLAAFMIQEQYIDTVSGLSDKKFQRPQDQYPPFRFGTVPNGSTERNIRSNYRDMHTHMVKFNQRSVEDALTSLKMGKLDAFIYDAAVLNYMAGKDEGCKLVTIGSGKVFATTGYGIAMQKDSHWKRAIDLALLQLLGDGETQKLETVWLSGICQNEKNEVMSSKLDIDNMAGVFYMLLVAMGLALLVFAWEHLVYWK
Chain of GluN1^ΔCTD/GluN2D receptors (Q62645 28-1323, stated change not applied, other chains not shown): as the sequence (Q62645 28-1323, other chains not shown) above
Chain of GluN1^ΔCTD/GluN2C receptors (Q00961 20-1237, stated change not applied, other chains not shown): as the sequence (Q00961 20-1237, other chains not shown) above

As for `Cc1ncc(CNC(=O)c2cnc(CNS(=O)(=O)c3ccc(F)c(Cl)c3)cn2)s1` [MPX-004], the entries for the “% inhibition of agonist-evoked current” value (on GluN1/GluN2A receptors (setting [10]); in assay [1] (setting [11])) were 75 ± 8% and 29 ± 13%, respectively.

With `COc1ccc(OCC2c3cc(OC)c(OC)cc3CCN2C(=O)c2cccc(Cl)c2)cc1` (stereo not drawn) [CIQ], the “% potentiation of agonist-evoked current” value on GluN1/GluN2C receptors (10 µM compound, 10 µM L-glutamate/10 µM glycine, GluN2C^WT (Fig. 4D)) came out at 89 ± 8%; on GluN1/GluN2D receptors (10 µM compound, 10 µM L-glutamate/10 µM glycine, GluN2D^WT (Fig. 4D)), 72 ± 11%; in assay [2] (setting [12]) it was 113 ± 13%; in assay [3] (setting [12]), 48 ± 5%. Moreover, the “effect of GluN1 CTD-deletion on PAM activity” value in assay [4] (10 µM compound, vs wild-type GluN1/GluN2D (Fig. 4F)) is recorded as “significantly reduced”.

For `Cc1ccc2[nH]c(=O)c(C3=NN(C(=O)CCC(=O)O)C(c4ccc(Br)cc4)C3)c(-c3ccccc3)c2c1` (stereo not drawn) [DQP-1105], the “% inhibition of agonist-evoked current” value is 39 ± 3% on GluN1/GluN2A receptors (50 µM compound, 10 µM L-glutamate/10 µM glycine, WT (Fig. 5C)); 69 ± 2% at GluN1/GluN2C receptors (10 µM compound, 10 µM L-glutamate/10 µM glycine, WT (Fig. 5C)); 87 ± 1% on GluN1/GluN2D receptors (10 µM compound, 10 µM L-glutamate/10 µM glycine, GluN2D^WT (Fig. 5C)); 82 ± 4% in [1] (50 µM compound, 10 µM L-glutamate/10 µM glycine (Fig. 5C)); 79 ± 4% in [2] (setting [13]); 97 ± 2% in assay [3] (setting [13]). Moreover, the “effect of GluN1 CTD-deletion on modulator activity at GluN2A receptors” value (shortened to “effect … at GluN2A receptors”) in assay [5] was “did not observe any effect”.

As to `O=C(NNC(=O)c1ccc(CNS(=O)(=O)c2ccc(F)c(Cl)c2)cc1)c1ccccc1` [TCN-201], the “% inhibition of agonist-evoked current” value at GluN1/GluN2A receptors (setting [10]) is recorded as 82 ± 2%; in [1] (setting [11]) it was 53 ± 5%. Moreover, the “effect … at GluN2A receptors” value in [5] is listed as “did not observe any effect”.

In the case of `Cc1ncc(CNC(=O)c2cnc(CNS(=O)(=O)c3ccc(F)c(F)c3)c(C)n2)s1` [MPX-007], the “% inhibition of agonist-evoked current” value at GluN1/GluN2A receptors (setting [10]) stood at 77 ± 9%; in assay [1] (setting [11]), 36 ± 6%.

Regarding `NCCCNCCCCNCCCN` [Spermine], the “% potentiation of agonist-evoked current” value in assay [6] (100 µM compound) is 57 ± 5%.

Consider `O=C(O)c1cc2cc(/C=C/c3ccccc3[N+](=O)[O-])ccc2cc1O` [UBP792], for which the “% inhibition of agonist-evoked current” value on GluN1/GluN2A receptors (30 µM compound, 10 µM L-glutamate/10 µM glycine, WT (Fig. 5B)) came to 22 ± 8%; at GluN1/GluN2D receptors (30 µM compound, 10 µM L-glutamate/10 µM glycine, wild-type (Fig. 5B)), 86 ± 1%; in assay [1] (setting [14]), 64 ± 6%; in assay [3] (30 µM compound, 10 µM L-glutamate/10 µM glycine (Fig. 5B)), 68 ± 7%. For the same compound, in assay [6] (setting [15]), the “effect of GluN2B CTD-deletion on NAM activity” value is “did not display a significant effect”. Also, the “effect of GluN2C CTD-deletion on NAM activity” value in assay [2] (setting [15]) is given as “did not display a significant effect”.

As for `CCN(Cc1cc(=O)n2c3c(sc2n1)CCC3)c1ccc(F)cc1` [GNE-8324], the “% potentiation of agonist-evoked current” value at GluN1/GluN2A receptors (30 µM compound, 10 µM L-glutamate/10 µM glycine, GluN2A^WT (Fig. 4A)) turned out to be 35 ± 4%. Also, the “% inhibition of agonist-evoked current” value in assay [1] (setting [14]) stood at 11 ± 2%. The “effect … at GluN2A receptors” value in assay [5] was “unaffected”.

Turning to `CC(=O)[C@H]1CC[C@H]2[C@@H]3CC[C@@H]4C[C@H](OS(=O)(=O)O)CC[C@]4(C)[C@H]3CC[C@]12C` [PAS, 5β-pregnan-3α-ol-20-onesulphate], the “% inhibition of agonist-evoked current” value worked out at 61 ± 3% on GluN1/GluN2A receptors (100 µM compound, 10 µM L-glutamate/10 µM glycine, GluN2A^WT (Fig. 5A)); 67 ± 1% on GluN1/GluN2B receptors (100 µM compound, 10 µM L-glutamate/10 µM glycine, GluN2B^WT (Fig. 5A)); 89 ± 2% in [1] (setting [16]); 76 ± 3% in [6] (100 µM compound, 10 µM L-glutamate/10 µM glycine (Fig. 5A)); 93 ± 1% in assay [2] (setting [16]); 85 ± 5% in assay [3] (setting [16]). Moreover, the “effect … at GluN2A receptors” value in [5] was “did not observe any effect”.

On to `COC(=O)c1ccc(C2C(C(C)=O)=C(O)C(=O)N2CCc2c(C)[nH]c3ccccc23)cc1` (stereo not drawn) [PYD-106], for which the “% potentiation of agonist-evoked current” value on GluN1/GluN2C receptors (30 µM compound, 10 µM L-glutamate/10 µM glycine, GluN2C^WT (Fig. 4C)) came out at 64 ± 4%; in [2] (30 µM compound, 10 µM L-glutamate/10 µM glycine (Fig. 4C)), 21 ± 3%.

Turning to 5-Pregnen-3β-ol-20-onesulphate [PS], the “effect of PKA activation on % potentiation” value on GluN1/GluN2A receptors (setting [17]) and at GluN1/GluN2B receptors (setting [17]) was “unchanged” in each case. Also, the “% potentiation of agonist-evoked current” value at GluN1/GluN2A receptors (setting [18]) came to 45 ± 3%; at GluN1/GluN2B receptors (setting [18]), 82 ± 10%; in [6] (100 µM compound), 74 ± 10%; in assay [5] (setting [19]), 32 ± 4%; in assay [7], 156 ± 25%. The “effect of EGTA injection on modulation” value at GluN1/GluN2A receptors (5 mM EGTA injected vs controls (Fig. 6E)) and at GluN1/GluN2B receptors (5 mM EGTA injected vs controls (Fig. 6F)) was “no significant effect” in each case. The “effect of PKC activation by PMA on PAM activity” value is reported as “unaffected” at GluN1/GluN2B receptors (2 µM PMA for 10 minutes, 50 µM UBP684, 100 µM PS (Fig. 7E, F)) and “significantly increased” in [1] (2 µM PMA for 10 minutes, 50 µM UBP684, 100 µM PS (Fig. 7G, H)). Moreover, the “effect of EGTA injection on potentiation/modulation” value at GluN1/GluN2C receptors (5 mM EGTA injected vs controls (Fig. 6C, G)) is recorded as “no significant effect”; on GluN1/GluN2D receptors (5 mM EGTA injected vs controls (Fig. 6D, H)) it was “no significant effect”. Besides, the IC50 on GluN1/GluN2D receptors (10 µM L-glutamate/10 µM glycine, WT GluN1/GluN2D (Fig. 3)) was 149.8 ± 18.0%; in [3] (10 µM L-glutamate/10 µM glycine (Fig. 3)), 76.7 ± 19.1%. Besides, the “% inhibition of agonist-evoked current” value in [1] (setting [16]) amounted to 23 ± 4%; in [2] (setting [16]), 89 ± 2%; in assay [3] (setting [16]), 49 ± 8%; in [8] it was 66 ± 5%; in assay [4] (setting [19]), 45 ± 6%. The “modulation in dose-response experiment” value in assay [1] (all doses, the lowest being 3 µM, 10 µM L-glutamate/10 µM glycine (Fig. 3)) is “NAM activity at all doses”. Further, in [9], the “change of GluN1-GFP fluorescence lifetime (movement of the GluN1 CTD)” value is reported as “did not affect”.
